Assay results taken from ChEMBL document CHEMBL4350958, “Rational Design of Short Peptide Variants by Using Kunitzin-RE, an Amphibian-Derived Bioactivity Peptide, for Acquired Potent Broad-Spectrum Antimicrobial and Improved Therapeutic Potential of Commensalism Coinfection of Pathogens” (J Med Chem, 2019).

Experiments:
[1] = test system: Escherichia coli; test: Antibacterial activity against Escherichia coli ATCC 25922 measured after 24 hrs; format: functional; settings: ATCC 25922, 24 h
In short: (§1)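 Broth microdilution adapted from NCCLS. Mid-log bacteria were diluted in MHB to a final (0.5–1) × 10^5 CFU mL−1. Peptides were serially diluted in 0.2% BSA and mixed with an equal volume of cells. After 24 h at 37 °C, MIC was read at A492 as the lowest concentration inhibiting 95% of growth. At least three independent experiments, each with three technical replicates.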

[2] = test system: Escherichia coli; test: Antibacterial activity against Escherichia coli UB1005 measured after 24 hrs; format: functional; settings: UB1005, 24 h; in short: as §1
[3] = test system: Pseudomonas aeruginosa; test: Antibacterial activity against Pseudomonas aeruginosa ATCC 27853 measured after 24 hrs; format: functional; settings: ATCC 27853, 24 h; in short: as §1
[4] = test system: Escherichia coli; test: Antibacterial activity against Escherichia coli K88 measured after 24 hrs; format: functional; settings: K88, 24 h; in short: as §1
[5] = test system: Escherichia coli; test: Antibacterial activity against Escherichia coli 078 measured after 24 hrs; format: functional; settings: Escherichia coli, 078, 24 h; in short: as §1
[6] = test system: Candida parapsilosis; test: Antifungal activity against Candida parapsilosis cgmcc2.3989 measured after 48 hrs by broth microdilution method; format: functional; settings: Lodderomyces parapsilosis, cgmcc2.3989, 48 h
In short: (§2)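 Modified CLSI M27-A2 microdilution. Yeast colonies were diluted in MOPS-buffered RPMI 1640 to a final (0.5–1) × 10^3 CFU mL−1 and mixed with an equal volume of peptide serially diluted in 0.2% BSA. After 48 h at 28 °C, MIC was read at A492 as the lowest concentration inhibiting 95% of growth. At least three independent experiments, each with three technical replicates.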

[7] = test system: Candida tropicalis; test: Antifungal activity against Candida tropicalis cgmcc2.1975 measured after 48 hrs by broth microdilution method; format: functional; settings: cgmcc2.1975, 48 h; in short: as §2
[8] = test system: Salmonella typhimurium; test: Bactericidal activity against Salmonella typhimurium ATCC 14028 incubated for 24 hrs followed by replating on agar plate and measured after overnight incubation; format: functional, Salmonella enterica subsp. enterica serovar Typhimurium; settings: Salmonella enterica, ATCC 14028, 24 h; read-out: MBC>99.9
In short: (§3)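 Mid-log bacteria diluted in MHB to (0.5–1) × 10^5 CFU/mL and mixed 1:1 with peptide serially diluted in 0.2% BSA. After 24 h at 37 °C, 50 μL of each mixture was plated on agar and incubated overnight. MBC taken as the lowest concentration killing >99.9% of cells. At least three independent experiments, each with three technical replicates.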

[9] = test system: Pseudomonas aeruginosa; test: Bactericidal activity against Pseudomonas aeruginosa ATCC 27853 incubated for 24 hrs followed by replating on agar plate and measured after overnight incubation; format: functional; settings: ATCC 27853, 24 h, read-out: MBC>99.9; in short: as §3
[10] = test system: Escherichia coli; test: Bactericidal activity against Escherichia coli K99 incubated for 24 hrs followed by replating on agar plate and measured after overnight incubation; format: functional; settings: K99, 24 h, read-out: MBC>99.9; in short: as §3
[11] = test system: Escherichia coli; test: Bactericidal activity against Escherichia coli 078 incubated for 24 hrs followed by replating on agar plate and measured after overnight incubation; format: functional; settings: Escherichia coli, 078, 24 h; read-out: MBC>99.9
In short: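 After the 24 h, 37 °C MHB microdilution (0.5–1 × 10^5 CFU mL−1 inoculum, peptides diluted in 0.2% BSA), 50 μL from each well was plated on agar and incubated overnight. MBC was taken as the lowest concentration killing >99.9% of cells. Three or more independent experiments, each with triplicate technical replicates.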

[12] = test system: Staphylococcus aureus; test: Bactericidal activity against Staphylococcus aureus ATCC 25923 incubated for 24 hrs followed by replating on agar plate and measured after overnight incubation; format: functional; settings: ATCC 25923, 24 h, read-out: MBC>99.9
In short: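 After the 24 h, 37 °C MHB microdilution MIC assay, 50 μL from each well was plated on agar and incubated overnight. MBC taken as lowest peptide concentration killing >99.9% of cells. At least three independent experiments, each with three technical replicates.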

[13] = test system: Erythrocyte; test: Hemolytic activity in human RBC measured after 1 hr; format: ADME, cell-based
In short: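 Fresh healthy-donor human erythrocytes at ~1% (v/v) in PBS pH 7.4, mixed 1:1 with peptide (1–128 µM), 1 h at 37 °C. After centrifugation at 1000×g, supernatant hemoglobin read at 576 nm. Untreated cells set 0% and 0.1% Triton X-100 set 100%. MHC defined as the concentration giving >10% hemolysis. Three or more independent experiments, triplicates.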

[14] = test system: Escherichia coli; test: Antibacterial activity against Escherichia coli ATCC 25922 measured after 18 to 24 hrs in presence of NaCl; format: functional
[15] = test system: Escherichia coli; test: Antibacterial activity against Escherichia coli ATCC 25922 measured after 18 to 24 hrs in presence of CaCl2; format: functional
[16] = test system: Escherichia coli; test: Antibacterial activity against Escherichia coli ATCC 25922 measured after 18 to 24 hrs in presence of ZnCl2; format: functional
[17] = test system: Escherichia coli; test: Antibacterial activity against Escherichia coli ATCC 25922 measured after 18 to 24 hrs in presence of FeCl3; format: functional
[18] = test system: Escherichia coli; test: Antibacterial activity against Escherichia coli ATCC 25922 measured after 18 to 24 hrs in presence of NH4Cl; format: functional
[19] = test system: Staphylococcus aureus; test: Antibacterial activity against Staphylococcus aureus ATCC 29213 measured after 18 to 24 hrs in presence of KCl; format: functional
[20] = test system: Staphylococcus aureus; test: Antibacterial activity against Staphylococcus aureus ATCC 29213 measured after 18 to 24 hrs in presence of CaCl2; format: functional
[21] = test system: Staphylococcus aureus; test: Antibacterial activity against Staphylococcus aureus ATCC 29213 measured after 18 to 24 hrs in presence of FeCl3; format: functional
[22] = test system: Candida albicans; test: Antifungal activity against Candida albicans cgmcc2.2086 measured after 48 hrs in presence of NH4Cl by broth microdilution method; format: functional; settings: cgmcc2.2086, 48 h
[23] = Therapeutic index, ratio of MHC10 for hemolytic activity in human RBC to MIC95 against Escherichia coli ATCC 25922; format: toxicity; settings: human red blood cells (erythrocytes), pooled result: one value given for 9 cell lines, strains, targets or settings, read-out: TI
In short: (§4)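 Therapeutic index = MHC divided by MIC. MHC is the lowest concentration giving >10% lysis of human RBC (1 h, 37 °C, 1-128 µM, A576). MIC is 95% growth inhibition by broth microdilution: bacteria in MHB 24 h at 37 °C; Candida in MOPS-buffered RPMI 1640 at (0.5–1) × 10^3 CFU mL−1, 48 h at 28 °C.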

[24] = Therapeutic index, ratio of MHC10 for hemolytic activity in human RBC to MIC95 against Staphylococcus aureus ATCC 25923; format: toxicity; settings: human red blood cells (erythrocytes), read-out: TI; in short: as §4
[25] = Therapeutic index, ratio of MHC10 for hemolytic activity in human RBC to MIC95 against Candida albicans cgmcc2.2086; format: toxicity; settings: human red blood cells (erythrocytes), read-out: TI; in short: as §4
[26] = Therapeutic index, ratio of MHC10 for hemolytic activity in human RBC to MIC95 against Candida tropicalis cgmcc2.1975; format: toxicity; settings: human red blood cells (erythrocytes), read-out: TI; in short: as §4
[27] = Conformational stability in pH 7.4 sodium phosphate buffer assessed as absorption spectra at minimum dichroic band at 35 uM by CD spectra analysis; format: physicochemical; settings: pH 7.4, 35 µM
In short: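 CD spectra from 190 to 250 nm of peptide at 35 μM in 10 mM PBS, 30 mM SDS micelles or 50% TFE, recorded in a 1.0-mm quartz cell. Ellipticity was converted to mean residue ellipticity. Three independent scans, each averaged over more than 3 runs.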

H-AARIILRWRFR-NH2 gave an MIC95 [1] of 4 µM, an MIC95 [2] of 4 µM and an MIC95 [3] of 4 µM. It also gave an MIC95 [4] of 2 µM, an MIC95 [5] of 2 µM and an MIC95 [6] of 4 µM. The MIC95 [7] was 4 µM, the MBC [8] was 4 µM and the MBC [9] was 4 µM. It also gave an MBC [10] of 4 µM, an MBC [11] of 2 µM and an MBC [12] of 4 µM. It also gave an MHC10 [13] greater than 128 µM, an MIC95 [14] of 8 µM and an MIC95 [15] of 4 µM. For the same substance, the MIC95 [16] was 4 µM, the MIC95 [17] was 4 µM and the MIC95 [18] was 4 µM. For the same substance, the MIC95 [19] was 1 µM, the MIC95 [20] was 2 µM and the MIC95 [21] was 1 µM. It also gave an MIC95 [22] of 8 µM, a selectivity ratio [23] of 94.1 and a selectivity ratio [24] of 215. For the same substance, the selectivity ratio [25] was 50.8, the selectivity ratio [26] was 50.8 and the “Wavelength of minimum CD band” value [27] was 200 nm.
H-AARIILRYRFR-NH2 showed an MIC95 [1] of 8 µM, an MIC95 [2] of 4 µM and an MIC95 [3] of 16 µM. The MIC95 [4] was 4 µM, the MIC95 [5] was 4 µM and the MIC95 [6] was 64 µM. For the same substance, the MIC95 [7] was 16 µM, the MBC [8] was 16 µM and the MBC [9] was 64 µM. For the same substance, the MBC [10] was 8 µM, the MBC [11] was 4 µM and the MBC [12] was 16 µM. It also gave an MHC10 [13] greater than 128 µM, an MIC95 [14] greater than 128 µM and an MIC95 [15] greater than 128 µM. It also gave an MIC95 [16] of 8 µM, an MIC95 [17] of 16 µM and an MIC95 [18] of 8 µM. The MIC95 [19] was 8 µM, the MIC95 [20] was 64 µM and the MIC95 [21] was 4 µM. For the same substance, the MIC95 [22] was 64 µM, the selectivity ratio [23] was 47 and the selectivity ratio [24] was 64. The selectivity ratio [25] was 8, the selectivity ratio [26] was 8 and the “Wavelength of minimum CD band” value [27] was 200 nm.
H-AARRILRWIFR-NH2 gave an MIC95 [1] of 4 µM, an MIC95 [2] of 4 µM and an MIC95 [3] of 8 µM. For the same substance, the MIC95 [4] was 4 µM, the MIC95 [5] was 4 µM and the MIC95 [6] was 8 µM. For the same substance, the MIC95 [7] was 4 µM, the MBC [8] was 8 µM and the MBC [9] was 16 µM. The MBC [10] was 8 µM, the MBC [11] was 4 µM and the MBC [12] was 8 µM. It also gave an MHC10 [13] greater than 128 µM, an MIC95 [14] of 64 µM and an MIC95 [15] of 16 µM. It also gave an MIC95 [16] of 8 µM, an MIC95 [17] of 8 µM and an MIC95 [18] of 4 µM. The MIC95 [19] was 4 µM, the MIC95 [20] was 8 µM and the MIC95 [21] was 4 µM. It also gave an MIC95 [22] of 8 µM, a selectivity ratio [23] of 59.3 and a selectivity ratio [24] of 45.2. The selectivity ratio [25] was 40.3, the selectivity ratio [26] was 40.3 and the “Wavelength of minimum CD band” value [27] was 200 nm.
